# In all, about 190,000 compounds went through this assay and about 1,800 (0.95%) were called active.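 The calls were made as follows: active = activation above the screen-wide mean of compound activation plus 3 SD (cut at about 130% in these data); inactive = the rest.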 Many of the other results were omitted from the sample, so actives are more common in it than they were.
# Assay: IL-6 driven STAT3 reporter potentiators, primary screen, U3A cells, luciferase, luminescence, MLSCN library (AID 871);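 also: 0% = background luminescence of wells with medium and substrate only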
# Conditions: IL-6 STAT3-luciferase reporter, at 5.6 µM, hits give high values
# Procedure, shortened: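 Assay system – human STAT1-deficient U3A cells with stable STAT3-luciferase reporter · Also added – IL-6 (33 ng/mL) · Schedule – compound 1 h, then IL-6 6 h at 37 °C · Technique – reporter luminescence signal · Evaluation – % activation versus median of IL-6-stimulated wells · Benchmarks – IL-6-only wells as 100% reference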
row,SMILES,activation (% of control)
1,COc1cc(-n2c(=S)[nH]c3ccc(C)cc3c2=O)c(Cl)cc1Cl,156% (active)
2,CC1=CC(=Cc2sc3ccccc3[n+]2C)C=C(C)O1,30.2% (inactive)
3,CCOP(=S)(OCC)SCOC(=O)NCC(=O)OC,106% (inactive)
4,CC(=O)c1c(C)n(C(C)C)c2ccc(O)cc12,102% (inactive)
5,CCC/C(=N\O)c1c[nH]c2ccccc12,153% (active)
6,N#CC1=C(N)Oc2c(c(=O)oc3ccccc23)C1c1ccccc1OC(=O)c1cccs1 (stereo not given),106% (inactive)
7,O=C(Nc1cccc2ccccc12)N1CCC2(CC1)OCCO2,105% (inactive)
8,CCOCCc1c(O)[nH]c(=S)[nH]c1=O,99.3% (inactive)
9,CCOc1ccc(CN(CCCl)CCCl)cc1C(=O)OC,96.4% (inactive)
10,C/C(CCc1c[nH]c2ccccc12)=N\O,98% (inactive)

# Reference: PubChem BioAssay AID871 (The Scripps Research Institute Molecular Screening Center, 2007)
